# Data reported in ChEMBL document CHEMBL1134791, “2- and 3-substituted 1,4-naphthoquinone derivatives as subversive substrates of trypanothione reductase and lipoamide dehydrogenase from Trypanosoma cruzi: synthesis and correlation between redox cycling activities and in vitro cytotoxicity” (J Med Chem, 2001).
# How the values were obtained:
# [1] = system: Trypanosoma brucei; assay: In vitro antiparasitic activity against Trypanosoma brucei was tested by sigmoidal regression analysis; format: functional; settings: read-out: ED50 (the source's name)
# Method in brief: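 T. b. brucei S427 bloodstream trypomastigotes at 2 × 10⁵/mL in HMI-18 medium, in triplicate, with a 3-fold dilution series starting at 30 µM. Incubated 3 days at 37 °C in 5% CO₂. Pentamidine served as positive control. Viability read by tetrazolium colorimetric assay on day 3. ED50 by sigmoidal regression.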
# [2] = system: Trypanosoma cruzi; assay: In vitro antiparasitic activity against Trypanosoma cruzi was tested by sigmoidal regression analysis; format: functional; settings: read-out: ED50 (the source's name)
# Method in brief: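 Mouse peritoneal macrophages (female CD1, starch-elicited, harvested 24 h) infected with L. donovani amastigotes (strain MHOM/ET/67/L82, hamster spleen) or T. cruzi Y-strain trypomastigotes (5:1, from MDCK overlay). Infected cells exposed to a 3-fold dilution series in quadruplicate for 5 days (L. donovani) or 3 days (T. cruzi). Giemsa-stained slides scored for % macrophages cleared of amastigotes versus untreated cultures. ED50 by sigmoidal regression.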
# [3] = target: Trypanothione reductase (Trypanosoma cruzi, UniProt P28593); assay: Inhibitory activity against Trypanosoma cruzi trypanothione disulfide reductase, assay in presence of 57 uM T(S)2.
# Method in brief: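 Assay contained 250 µM NADPH, 57 µM T(S)₂, inhibitor at 0.3–50 µM and 1% DMSO final. Started with enzyme; NADPH loss followed at 340 nm. IC50 in duplicate.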
# Chain of Trypanothione reductase (P28593 whole entry): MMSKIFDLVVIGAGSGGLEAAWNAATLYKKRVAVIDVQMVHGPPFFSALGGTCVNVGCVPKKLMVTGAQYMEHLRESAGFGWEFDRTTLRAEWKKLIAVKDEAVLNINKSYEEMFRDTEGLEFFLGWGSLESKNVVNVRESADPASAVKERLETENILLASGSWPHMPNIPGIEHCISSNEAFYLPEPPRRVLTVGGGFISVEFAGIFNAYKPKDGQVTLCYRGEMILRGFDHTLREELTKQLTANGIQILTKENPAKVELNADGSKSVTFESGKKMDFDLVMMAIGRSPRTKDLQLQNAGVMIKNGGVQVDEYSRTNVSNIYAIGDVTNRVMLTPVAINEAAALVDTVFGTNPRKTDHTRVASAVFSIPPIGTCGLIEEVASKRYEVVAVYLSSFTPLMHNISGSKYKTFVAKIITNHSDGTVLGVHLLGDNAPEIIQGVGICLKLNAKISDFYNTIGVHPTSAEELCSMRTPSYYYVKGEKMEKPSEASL
Structure (SMILES),EC50 [1],EC50 [2],IC50 [3]
O=C(O)CCCCCC1=C(CCCCCC(=O)O)C(=O)c2ccccc2C1=O,48 µM,> 74 µM,> 50 µM
CN1CCN(CCCNC(=O)CCC2=C(CCC(=O)NCCCN3CCN(C)CC3)C(=O)c3c(O)cccc3C2=O)CC1,21.5 µM,> 50 µM,> 50 µM
O=C(O)CCCCC1=C(CCCCC(=O)O)C(=O)c2c(O)cccc2C1=O,> 80 µM,80 µM,> 50 µM
CC1=C(CCCC(=O)NCCCCNCCCNC(=O)CCCC2=C(C)C(=O)c3cccc(O)c3C2=O)C(=O)c2c(O)cccc2C1=O,> 4.5 µM,46 µM,2.3 µM
CC1=C(NCCCC/N=C2/C(=O)c3ccccc3C(O)=C2C)C(=O)c2ccccc2C1=O,> 12.5 µM,> 12.5 µM,> 57 µM
CN(C)CCCN1CCN(CC2=C(N3CCN(CCCN(C)C)CC3)C(=O)c3ccccc3C2=O)CC1,> 12.5 µM,> 12.5 µM,> 57 µM
CC1=C(CCC(=O)N2CCN(C)CC2)C(=O)c2c(O)cccc2C1=O,52 µM,> 88 µM,50 µM
CC1=C(NCCCN2CCN(CCCN)CC2)C(=O)c2ccccc2C1=O,,> 12.5 µM,6 µM
CC1=C(CCCC(=O)NCCCNCCCNC(=O)CCCC2=C(C)C(=O)c3cccc(O)c3C2=O)C(=O)c2c(O)cccc2C1=O,> 4.6 µM,47 µM,2 µM
CC1=C(CCCC(=O)O)C(=O)c2c(O)cccc2C1=O,78 µM,> 109 µM,> 50 µM
CC1=C(CCCCC(=O)NCCCNCCCNC(=O)CCCCC2=C(C)C(=O)c3ccccc3C2=O)C(=O)c2ccccc2C1=O,15.3 µM,45 µM,18.7 µM
O=C(O)CCCC1=C(CCCC(=O)O)C(=O)c2c(O)cccc2C1=O,61 µM,> 87 µM,> 50 µM
CC1=C(CCC(=O)O)C(=O)c2ccccc2C1=O,> 30 µM,> 30 µM,> 50 µM
CN1CCN(CCCNC(=O)CCCCC2=C(CCCCC(=O)NCCCN3CCN(C)CC3)C(=O)c3c(O)cccc3C2=O)CC1,> 15 µM,> 46 µM,6.2 µM
CC1=C(NCCCNCCCN)C(=O)c2ccccc2C1=O,> 12.5 µM,> 12.5 µM,12 µM
O=C(O)CCC1=C(CCC(=O)O)C(=O)c2c(O)cccc2C1=O,59 µM,> 94 µM,> 50 µM
CC1=C(N2CCN(CCCN(C)C)CC2)C(=O)c2ccccc2C1=O,> 12.5 µM,> 12.5 µM,> 57 µM
CC1=C(CCC(=O)NCCCNCCCNC(=O)CCC2=C(C)C(=O)c3ccccc3C2=O)C(=O)c2ccccc2C1=O,4.5 µM,47 µM,5 µM
CC1=C(CCC(=O)NCCCCNCCCNC(=O)CCC2=C(C)C(=O)c3cccc(O)c3C2=O)C(=O)c2c(O)cccc2C1=O,13.8 µM,46 µM,2.9 µM
CC1=C(CCCC(=O)O)C(=O)c2ccccc2C1=O,,,> 50 µM
CN1CCN(C(=O)CCC2=C(CCC(=O)N3CCN(C)CC3)C(=O)c3c(O)cccc3C2=O)CC1,22.2 µM,> 62 µM,> 50 µM
CC1=C(CCC(=O)N2CCN(C)CC2)C(=O)c2ccccc2C1=O,9.5 µM,70 µM,> 50 µM
CC1=C(NCCCCN)C(=O)c2c(O)cccc2C1=O,> 12.5 µM,> 12.5 µM,> 57 µM
CC1=C(CCCC(=O)NCCCN2CCN(C)CC2)C(=O)c2ccccc2C1=O,46 µM,> 76 µM,44 µM

# Continued by falling EC50 [2], values first:
EC50 [1],EC50 [2],IC50 [3],Structure (SMILES)
> 110 µM,44 µM,> 50 µM,CC1=C(CCCCC(=O)O)C(=O)c2ccccc2C1=O
> 10 µM,42 µM,> 50 µM,CC1=C(CCCCC(=O)O)C(=O)c2c(O)cccc2C1=O
> 3.3 µM,32 µM,> 50 µM,CC1=C(CCCCCC(=O)O)C(=O)c2c(O)cccc2C1=O
3.4 µM,28 µM,2.3 µM,CC1=C(CCCC(=O)NCCCN2CCN(CCCNC(=O)CCCC3=C(C)C(=O)c4cccc(O)c4C3=O)CC2)C(=O)c2c(O)cccc2C1=O
9.1 µM,27 µM,,CC1=C(CCCC(=O)N2CCN(C)CC2)C(=O)c2ccccc2C1=O
7.3 µM,26 µM,1.12 µM,CC1=C(CCCCC(=O)NCCCN2CCN(CCCNC(=O)CCCCC3=C(C)C(=O)c4ccccc4C3=O)CC2)C(=O)c2ccccc2C1=O
0.3 µM,24.4 µM,1.6 µM,CC1=C(CCCCCC(=O)NCCCCNCCCNC(=O)CCCCCC2=C(C)C(=O)c3cccc(O)c3C2=O)C(=O)c2c(O)cccc2C1=O
> 1.3 µM,17.2 µM,2.5 µM,CC1=C(CCCCC(=O)NCCCN2CCN(CCCNC(=O)CCCCC3=C(C)C(=O)c4cccc(O)c4C3=O)CC2)C(=O)c2c(O)cccc2C1=O
2.5 µM,13.3 µM,> 25 µM,CC1=C(CCCCCNC(=O)OC(C)(C)C)C(=O)c2c(O)cccc2C1=O
4.9 µM,13 µM,2.7 µM,CC1=C(CCC(=O)NCCCCNCCCNC(=O)CCC2=C(C)C(=O)c3ccccc3C2=O)C(=O)c2ccccc2C1=O
1.7 µM,13 µM,1.9 µM,CC1=C(CCC(=O)NCCCNCCCNC(=O)CCC2=C(C)C(=O)c3cccc(O)c3C2=O)C(=O)c2c(O)cccc2C1=O
13.7 µM,13 µM,4.5 µM,CC1=C(CCCC(=O)NCCCN2CCN(CCCNC(=O)CCCC3=C(C)C(=O)c4ccccc4C3=O)CC2)C(=O)c2ccccc2C1=O
> 1.5 µM,12.5 µM,2.5 µM,CC1=C(CCCCCC(=O)NCCCNCCCNC(=O)CCCCCC2=C(C)C(=O)c3ccccc3C2=O)C(=O)c2ccccc2C1=O
> 3 µM,10.4 µM,> 25 µM,CC1=C(CCCCNC(=O)OC(C)(C)C)C(=O)c2ccccc2C1=O
0.9 µM,9.5 µM,> 50 µM,CC1=C(CCNC(=O)OC(C)(C)C)C(=O)c2ccccc2C1=O
1.4 µM,7 µM,> 25 µM,CC1=C(CCCCNC(=O)OC(C)(C)C)C(=O)c2c(O)cccc2C1=O
2.7 µM,4.3 µM,> 50 µM,CC1=C(CCCCCNC(=O)OC(C)(C)C)C(=O)c2ccccc2C1=O
1.1 µM,4.3 µM,0.45 µM,CC1=C(CCCCC(=O)NCCCNCCCNC(=O)CCCCC2=C(C)C(=O)c3cccc(O)c3C2=O)C(=O)c2c(O)cccc2C1=O
> 1.5 µM,4 µM,1.7 µM,CC1=C(CCCCC(=O)NCCCCNCCCNC(=O)CCCCC2=C(C)C(=O)c3cccc(O)c3C2=O)C(=O)c2c(O)cccc2C1=O
2.6 µM,4 µM,1.7 µM,CC1=C(CCCCCC(=O)NCCCCNCCCNC(=O)CCCCCC2=C(C)C(=O)c3ccccc3C2=O)C(=O)c2ccccc2C1=O
0.6 µM,3.7 µM,> 25 µM,CC1=C(CCCNC(=O)OC(C)(C)C)C(=O)c2c(O)cccc2C1=O
> 1.4 µM,3 µM,2 µM,CC1=C(CCCCCC(=O)NCCCNCCCNC(=O)CCCCCC2=C(C)C(=O)c3cccc(O)c3C2=O)C(=O)c2c(O)cccc2C1=O
